Test results from paper PMC3229621 (Biochemical pharmacology, 2011).

Experiments:
[1] = target: T1, CYP26A1 (Homo sapiens, UniProt O43174); test: Depletion of 4-OH-RA, 18-OH-RA and 4-oxo-RA by recombinant CYP26A1; assay type: in vitro ADME; conditions: for kdep (depletion rate constant): CYP26A1, 200 nM initial substrate, mono-exponential decay; for fold efficiency of CYP26A1 over CYP26B1 in depleting substrate: CYP26A1 vs CYP26B1
T1 sequence (O43174 1-497): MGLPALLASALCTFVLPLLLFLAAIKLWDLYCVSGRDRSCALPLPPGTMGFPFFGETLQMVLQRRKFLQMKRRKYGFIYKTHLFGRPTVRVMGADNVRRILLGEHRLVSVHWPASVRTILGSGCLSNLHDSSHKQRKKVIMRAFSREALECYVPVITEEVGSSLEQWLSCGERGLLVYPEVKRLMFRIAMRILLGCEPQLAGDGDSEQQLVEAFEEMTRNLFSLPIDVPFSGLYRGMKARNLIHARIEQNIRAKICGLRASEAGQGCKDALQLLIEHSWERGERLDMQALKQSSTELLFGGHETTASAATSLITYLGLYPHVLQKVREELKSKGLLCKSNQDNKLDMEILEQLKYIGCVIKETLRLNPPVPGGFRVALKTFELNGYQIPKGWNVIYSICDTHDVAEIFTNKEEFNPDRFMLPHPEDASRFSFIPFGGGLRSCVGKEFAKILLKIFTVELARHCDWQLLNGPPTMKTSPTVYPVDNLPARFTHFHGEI

[2] = target: T2, CYP26B1 (Homo sapiens, UniProt Q9NR63); test: Depletion of 4-OH-RA, 18-OH-RA and 4-oxo-RA by recombinant CYP26B1; assay type: in vitro ADME; conditions: 200 nM initial substrate, mono-exponential decay
T2 sequence (Q9NR63 1-512): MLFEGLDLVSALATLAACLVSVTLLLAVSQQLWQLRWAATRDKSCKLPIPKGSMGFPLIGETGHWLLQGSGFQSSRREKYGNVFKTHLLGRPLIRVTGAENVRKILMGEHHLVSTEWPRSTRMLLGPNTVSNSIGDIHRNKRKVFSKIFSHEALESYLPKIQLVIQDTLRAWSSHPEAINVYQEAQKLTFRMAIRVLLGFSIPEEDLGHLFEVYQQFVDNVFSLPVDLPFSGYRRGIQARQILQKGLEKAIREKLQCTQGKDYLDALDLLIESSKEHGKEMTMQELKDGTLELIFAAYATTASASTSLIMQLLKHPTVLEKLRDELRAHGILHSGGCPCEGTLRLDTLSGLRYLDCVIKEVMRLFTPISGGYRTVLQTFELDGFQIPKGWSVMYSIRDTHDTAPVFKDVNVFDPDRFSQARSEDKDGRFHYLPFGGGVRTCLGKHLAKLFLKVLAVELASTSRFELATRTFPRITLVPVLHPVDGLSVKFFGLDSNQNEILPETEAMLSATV

[3] = target: T2, CYP26B1; test: Kinetics of 4-OH-RA and 18-OH-RA formation from atRA by recombinant CYP26B1; conditions: substrate atRA
[4] = target: T1, CYP26A1; test: Kinetics of 4-OH-RA and 18-OH-RA formation from atRA by recombinant CYP26A1
[5] = test system: CYP3As and CYP2C8; conditions: by CYP3As and CYP2C8; cited from earlier work
[6] = target: T3, purified CYP26B1 (Homo sapiens, UniProt Q9NR63); test: Ligand-induced binding spectra with purified CYP26B1
T3 sequence (Q9NR63 1-512): T2 sequence (Q9NR63 1-512)
Outline: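 Human CYP26B1 expressed in Sf9 insect cells, solubilized with NP40 and cholate, and purified on a Talon cobalt affinity column. Active P450 was quantified by CO difference spectrum. Enzyme at 235 pmol/mL in 100 mM KPi (pH 7.4) with 20% glycerol; absolute spectrum recorded first. Test ligand was added to test and reference cuvettes in 12.5 nM steps until saturation and maximal absorbance change.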

[7] = substrate: CC1=C(/C=C/C(C)=C/C=C/C(C)=C/C(=O)O)C(C)(C)CCC1; test: cells, lysate or membranes named; conditions: other: substrate atRA, 37.0 °C

CC1=C(/C=C/C(C)=C/C=C/C(C)=C/C(=O)O)C(C)(C)CCC1=O [4-oxo-RA]
kdep (depletion rate constant) [1]: 0.05 ± 0.01 min⁻¹
fold efficiency of CYP26A1 over CYP26B1 in depleting substrate [1]: 2–4 fold
kdep (depletion rate constant) [2]: 0.02 ± 0.00 min⁻¹

CC(/C=C/C1=C(CO)CCCC1(C)C)=C\C=C\C(C)=C\C(=O)O [18-OH-RA, 18-hydroxyretinoic acid]
kdep (depletion rate constant) [1]: 0.12 ± 0.01 min⁻¹
fold efficiency of CYP26A1 over CYP26B1 in depleting substrate [1]: 2–4 fold
kdep (depletion rate constant) [2]: 0.03 ± 0.01 min⁻¹

CC1=C(/C=C/C(C)=C/C=C/C(C)=C/C(=O)O)C(C)(C)CCC1O (centres unmarked) [4-OH-RA]
kdep (depletion rate constant) [1]: 0.10 ± 0.01 min⁻¹
fold efficiency of CYP26A1 over CYP26B1 in depleting substrate [1]: 2–4 fold
kdep (depletion rate constant) [2]: 0.03 ± 0.01 min⁻¹

CC1=C(/C=C/C(C)=C/C=C/C(C)=C/C(=O)O)C(C)(C)CCC1 [atRA, All-trans-retinoic acid]
18-OH-RA formation by CYP26B1 [3]: could be detected but the formation was insufficient to determine kinetic constants
Vmax of CYP26B1 mediated 4-OH-RA formation relative to CYP26A1 [3]: 10%
fold higher intrinsic clearance by CYP26B1 than by CYP3A4 and CYP2C8 [3]: approximately 100 fold
Clint, 4-OH RA formation ([3]; CYP26B1): 43 µL/min/pmol P450
Vmax, 4-OH RA formation ([3]; CYP26B1): 0.81 ± 0.2 pmol/min/pmol P450
fold efficiency of CYP26A1 over CYP26B1 in overall depletion of atRA ([4]; formation of multiple primary metabolites (4-OH-RA, 18-OH-RA and 16-OH-RA)): approximately 20 fold
Km for CYP26A1 relative to CYP26B1 ([4]; substrate atRA): two-fold higher
Clint, 4-OH RA formation ([4]; substrate atRA, CYP26A1): 190 µL/min/pmol P450
Clint, 18-OH RA formation ([4]; substrate atRA, CYP26A1): 102 µL/min/pmol P450
Vmax, 4-OH RA formation ([4]; substrate atRA, CYP26A1): 9.5 ± 2.2 pmol/min/pmol P450
Vmax, 18-OH RA formation ([4]; substrate atRA, CYP26A1): 5.0 ± 0.5 pmol/min/pmol P450
lower Vmax for 18-OH-RA formation compared to 4-OH-RA formation ([4]; substrate atRA, CYP26A1): 45%
Vmax for atRA hydroxylation [5]: 2–5 pmol/min/pmol P450
intrinsic clearance of atRA metabolism [5]: 0.2–0.4 µL/min/pmol P450
binding of atRA with CYP26B1 (magnitude of difference spectrum) ([6]; atRA concentration dependent): tight binding
ligand-induced difference spectrum type ([6]; purified CYP26B1 235 pmol/mL, atRA 10 nM to 500 nM, low-to-high spin shift of heme iron): type I difference spectrum

B1: CYP26A1 (Homo sapiens) (protein)
chain: T1 sequence (O43174 1-497)
kcat ([7]; CYP26A1): 10 pmol/min/pmol P450
kcat ([7]; CYP26A1, abstract): 10 pmol/min/pmol

B2: CYP26B1 (Homo sapiens) (protein)
chain: T2 sequence (Q9NR63 1-512)
kcat ([7]; CYP26B1): 0.8 pmol/min/pmol P450
kcat ([7]; CYP26B1, abstract): 0.8 pmol/min/pmol
